Laboratory results taken from ChEMBL document CHEMBL1629465, “Efficient synthesis of novel 1,2,4-triazole fused acyclic and 21-28 membered macrocyclic and/or lariat macrocyclic oxaazathia crown compounds with potential antimicrobial activity” (2010).
≈ marks a conversion by molar mass, not a printed value.

Legend:
Assay type in all cases: functional
Aspergillus fumigatus [1] = assay: Antimicrobial activity against Aspergillus fumigatus RCMB 002008 at 1 mg/ml by agar diffusion technique; conditions: read-out: DIZ
How it was run: (§1)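 Agar well diffusion. Test compounds and reference standard drugs were diluted to 5.0, 2.5 and 1.0 mg/mL and applied to 0.6 cm wells. Inhibition zone beyond the control was scored as 0 (no inhibition), + (0.1–0.5 cm), ++ (0.6–1.0 cm) or +++ (1.0–1.5 cm).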

Aspergillus fumigatus [2] = assay: Antimicrobial activity against Aspergillus fumigatus RCMB 002008 at 2.5 mg/ml by agar diffusion technique; conditions: read-out: DIZ; how it was run: as §1
Aspergillus fumigatus [3] = assay: Antimicrobial activity against Aspergillus fumigatus RCMB 002008 at 5 mg/ml by agar diffusion technique; conditions: read-out: DIZ; how it was run: as §1
Penicillium italicum [4] = assay: Antimicrobial activity against Penicillium italicum RCMB 001018 at 1 mg/ml by agar diffusion technique; conditions: read-out: DIZ; how it was run: as §1
Penicillium italicum [5] = assay: Antimicrobial activity against Penicillium italicum RCMB 001018 at 2.5 mg/ml by agar diffusion technique; conditions: read-out: DIZ; how it was run: as §1
Penicillium italicum [6] = assay: Antimicrobial activity against Penicillium italicum RCMB 001018 at 5 mg/ml by agar diffusion technique; conditions: read-out: DIZ; how it was run: as §1
[7] = tested on: Syncephalastrum racemosum; assay: Antimicrobial activity against Syncephalastrum racemosum RCMB 016001 at 1 mg/ml by agar diffusion technique; conditions: read-out: DIZ; how it was run: as §1
[8] = tested on: Syncephalastrum racemosum; assay: Antimicrobial activity against Syncephalastrum racemosum RCMB 016001 at 2.5 mg/ml by agar diffusion technique; conditions: read-out: DIZ; how it was run: as §1
[9] = tested on: Syncephalastrum racemosum; assay: Antimicrobial activity against Syncephalastrum racemosum RCMB 016001 at 5 mg/ml by agar diffusion technique; conditions: read-out: DIZ; how it was run: as §1
Candida albicans [10] = assay: Antimicrobial activity against Candida albicans RCMB 005003 at 1 mg/ml by agar diffusion technique; conditions: read-out: DIZ; how it was run: as §1
Candida albicans [11] = assay: Antimicrobial activity against Candida albicans RCMB 005003 at 2.5 mg/ml by agar diffusion technique; conditions: read-out: DIZ; how it was run: as §1
Candida albicans [12] = assay: Antimicrobial activity against Candida albicans RCMB 005003 at 5 mg/ml by agar diffusion technique; conditions: read-out: DIZ; how it was run: as §1
Staphylococcus aureus [13] = assay: Antimicrobial activity against Staphylococcus aureus RCMB 106001 at 1 mg/ml by agar diffusion technique; conditions: read-out: DIZ; how it was run: as §1
Staphylococcus aureus [14] = assay: Antimicrobial activity against Staphylococcus aureus RCMB 106001 at 2.5 mg/ml by agar diffusion technique; conditions: read-out: DIZ; how it was run: as §1
Staphylococcus aureus [15] = assay: Antimicrobial activity against Staphylococcus aureus RCMB 106001 at 5 mg/ml by agar diffusion technique; conditions: read-out: DIZ; how it was run: as §1
Pseudomonas aeruginosa [16] = assay: Antimicrobial activity against Pseudomonas aeruginosa RCMB 102002 at 1 mg/ml by agar diffusion technique; conditions: read-out: DIZ; how it was run: as §1
Pseudomonas aeruginosa [17] = assay: Antimicrobial activity against Pseudomonas aeruginosa RCMB 102002 at 2.5 mg/ml by agar diffusion technique; conditions: read-out: DIZ; how it was run: as §1
Pseudomonas aeruginosa [18] = assay: Antimicrobial activity against Pseudomonas aeruginosa RCMB 102002 at 5 mg/ml by agar diffusion technique; conditions: read-out: DIZ; how it was run: as §1
Bacillus subtilis [19] = assay: Antimicrobial activity against Bacillus subtilis RCMB 101001 at 1 mg/ml by agar diffusion technique; conditions: read-out: DIZ; how it was run: as §1
Bacillus subtilis [20] = assay: Antimicrobial activity against Bacillus subtilis RCMB 101001 at 2.5 mg/ml by agar diffusion technique; conditions: read-out: DIZ; how it was run: as §1
Bacillus subtilis [21] = assay: Antimicrobial activity against Bacillus subtilis RCMB 101001 at 5 mg/ml by agar diffusion technique; conditions: read-out: DIZ; how it was run: as §1
Escherichia coli [22] = assay: Antimicrobial activity against Escherichia coli RCMB 103001 at 1 mg/ml by agar diffusion technique; conditions: read-out: DIZ; how it was run: as §1
Escherichia coli [23] = assay: Antimicrobial activity against Escherichia coli RCMB 103001 at 2.5 mg/ml by agar diffusion technique; conditions: read-out: DIZ; how it was run: as §1
Escherichia coli [24] = assay: Antimicrobial activity against Escherichia coli RCMB 103001 at 5 mg/ml by agar diffusion technique; conditions: read-out: DIZ; how it was run: as §1
Candida albicans [25] = assay: Antimicrobial activity against Candida albicans RCMB 005003 by twofold serial dilution method
How it was run: (§2)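 MIC was determined by further twofold serial dilution across twelve levels, from 1000 down to 0.49. Strains were the same bacterial, yeast and fungal RCMB isolates used in the diffusion screen.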

Staphylococcus aureus [26] = assay: Antimicrobial activity against Staphylococcus aureus RCMB 106001 by twofold serial dilution method; how it was run: as §2
Pseudomonas aeruginosa [27] = assay: Antimicrobial activity against Pseudomonas aeruginosa RCMB 102002 by twofold serial dilution method; how it was run: as §2
Escherichia coli [28] = assay: Antimicrobial activity against Escherichia coli RCMB 103001 by twofold serial dilution method; conditions: Escherichia coli, RCMB 103001; read-out: MIC; how it was run: as §2

SMILES | zone of inhibition at 1000 µg/mL (Aspergillus fumigatus [1]) | zone of inhibition at 2500 µg/mL (Aspergillus fumigatus [2]) | zone of inhibition at 5000 µg/mL (Aspergillus fumigatus [3]) | zone of inhibition at 1000 µg/mL (Penicillium italicum [4]) | zone of inhibition at 2500 µg/mL (Penicillium italicum [5]) | zone of inhibition at 5000 µg/mL (Penicillium italicum [6]) | zone of inhibition at 1000 µg/mL [7] | zone of inhibition at 2500 µg/mL [8] | zone of inhibition at 5000 µg/mL [9] | zone of inhibition at 1000 µg/mL (Candida albicans [10]) | zone of inhibition at 2500 µg/mL (Candida albicans [11]) | zone of inhibition at 1000 µg/mL (Staphylococcus aureus [13]) | zone of inhibition at 2500 µg/mL (Staphylococcus aureus [14]) | zone of inhibition at 1000 µg/mL (Pseudomonas aeruginosa [16]) | zone of inhibition at 2500 µg/mL (Pseudomonas aeruginosa [17]) | zone of inhibition at 1000 µg/mL (Bacillus subtilis [19]) | zone of inhibition at 2500 µg/mL (Bacillus subtilis [20]) | zone of inhibition at 5000 µg/mL (Bacillus subtilis [21]) | zone of inhibition at 1000 µg/mL (Escherichia coli [22]) | zone of inhibition at 2500 µg/mL (Escherichia coli [23]) | also measured
Nn1c(SCCSc2nnc(-c3cccnc3)n2N)nnc1-c1cccnc1 | 0 mm | 0 mm | 0 mm | 0 mm | 1 mm | 1 mm | 0 mm | 0 mm | 0 mm | 1 mm | 1 mm | 0 mm | 0 mm | 0 mm | 0 mm | 0 mm | 0 mm | 0 mm | 0 mm | 0 mm | zone of inhibition at 5000 µg/mL (Candida albicans [12]): 1 mm; zone of inhibition at 5000 µg/mL (Staphylococcus aureus [15]): 1 mm; zone of inhibition at 5000 µg/mL (Pseudomonas aeruginosa [18]): 0 mm; zone of inhibition at 5000 µg/mL (Escherichia coli [24]): 1 mm
C1=N\n2c(nnc2-c2cccnc2)SCCCCSc2nnc(-c3cccnc3)n2/N=C\c2ccccc2OCCOCCOCCOc2ccccc2/1 | 0 mm | 0 mm | 0 mm | 0 mm | 0 mm | 0 mm | 0 mm | 0 mm | 1 mm | 0 mm | 0 mm | 0 mm | 0 mm | 0 mm | 1 mm | 0 mm | 0 mm | 0 mm | 0 mm | 1 mm | zone of inhibition at 5000 µg/mL (Candida albicans [12]): 0 mm; zone of inhibition at 5000 µg/mL (Staphylococcus aureus [15]): 1 mm; zone of inhibition at 5000 µg/mL (Pseudomonas aeruginosa [18]): 1 mm; zone of inhibition at 5000 µg/mL (Escherichia coli [24]): 1 mm
OC1COc2ccccc2/C=N\n2c(nnc2-c2cccnc2)SCCCSc2nnc(-c3cccnc3)n2/N=C\c2ccccc2OC1 | 0 mm | 0 mm | 0 mm | 0 mm | 1 mm | 1 mm | 0 mm | 1 mm | 1 mm | 0 mm | 1 mm | 0 mm | 0 mm | 0 mm | 0 mm | 1 mm | 1 mm | 6 mm | 0 mm | 0 mm | zone of inhibition at 5000 µg/mL (Candida albicans [12]): 1 mm; zone of inhibition at 5000 µg/mL (Staphylococcus aureus [15]): 0 mm; zone of inhibition at 5000 µg/mL (Pseudomonas aeruginosa [18]): 0 mm; zone of inhibition at 5000 µg/mL (Escherichia coli [24]): 0 mm
Nn1c(-c2cccnc2)n[nH]c1=S | 0 mm | 0 mm | 0 mm | 0 mm | 0 mm | 1 mm | 0 mm | 0 mm | 0 mm | 0 mm | 0 mm | 0 mm | 0 mm | 0 mm | 0 mm | 0 mm | 0 mm | 0 mm | 0 mm | 0 mm | zone of inhibition at 5000 µg/mL (Candida albicans [12]): 0 mm; zone of inhibition at 5000 µg/mL (Staphylococcus aureus [15]): 0 mm; zone of inhibition at 5000 µg/mL (Pseudomonas aeruginosa [18]): 0 mm; zone of inhibition at 5000 µg/mL (Escherichia coli [24]): 1 mm
C1=N\n2c(nnc2-c2cccnc2)SCCCCSc2nnc(-c3cccnc3)n2/N=C\c2ccccc2OCCCCOc2ccccc2/1 | 0 mm | 0 mm | 0 mm | 0 mm | 0 mm |  | 0 mm | 0 mm | 0 mm | 0 mm | 1 mm | 1 mm | 1 mm | 0 mm | 0 mm | 0 mm | 0 mm | 0 mm | 1 mm | 1 mm | MIC (Candida albicans [25]): 250 µg/mL (≈ 356 µM); MIC (Candida albicans [25]; Candida albicans, RCMB 005003, read-out: MIC): 250 µg/mL (≈ 356 µM); MIC (Staphylococcus aureus [26]): 250 µg/mL (≈ 356 µM); MIC (Staphylococcus aureus [26]; Staphylococcus aureus, RCMB 106001, read-out: MIC): 250 µg/mL (≈ 356 µM); MIC (Pseudomonas aeruginosa [27]): 250 µg/mL (≈ 356 µM); MIC (Pseudomonas aeruginosa [27]; Pseudomonas aeruginosa, RCMB 102002, read-out: MIC): 250 µg/mL (≈ 356 µM); MIC (Escherichia coli [28]): 250 µg/mL (≈ 356 µM)
OC1COc2ccccc2CNn2c(nnc2-c2cccnc2)SCCCSc2nnc(-c3cccnc3)n2NCc2ccccc2OC1 | 0 mm | 0 mm | 0 mm | 0 mm | 0 mm | 0 mm | 0 mm | 0 mm | 0 mm | 0 mm | 0 mm | 0 mm | 0 mm | 0 mm | 0 mm | 1 mm | 6 mm | 6 mm | 0 mm | 0 mm | zone of inhibition at 5000 µg/mL (Candida albicans [12]): 0 mm; zone of inhibition at 5000 µg/mL (Staphylococcus aureus [15]): 0 mm; zone of inhibition at 5000 µg/mL (Pseudomonas aeruginosa [18]): 0 mm; zone of inhibition at 5000 µg/mL (Escherichia coli [24]): 0 mm
O=C(N[C@H](CO)[C@H](O)c1ccc([N+](=O)[O-])cc1)C(Cl)Cl [CHLORAMPHENICOL] | 6 mm | 10 mm | 10 mm | 6 mm | 10 mm | 10 mm | 10 mm | 10 mm | 10 mm | 6 mm | 6 mm | 6 mm | 6 mm | 6 mm | 10 mm | 6 mm | 10 mm | 10 mm | 6 mm | 6 mm | zone of inhibition at 5000 µg/mL (Candida albicans [12]): 6 mm; zone of inhibition at 5000 µg/mL (Staphylococcus aureus [15]): 6 mm; zone of inhibition at 5000 µg/mL (Pseudomonas aeruginosa [18]): 10 mm; zone of inhibition at 5000 µg/mL (Escherichia coli [24]): 6 mm
Nn1c(SCCCCSc2nnc(-c3cccnc3)n2N)nnc1-c1cccnc1 | 0 mm | 0 mm | 0 mm | 0 mm | 0 mm | 0 mm | 1 mm | 1 mm | 1 mm | 0 mm | 0 mm | 0 mm | 1 mm | 0 mm | 0 mm | 0 mm | 1 mm | 1 mm | 0 mm | 0 mm | zone of inhibition at 5000 µg/mL (Candida albicans [12]): 0 mm; zone of inhibition at 5000 µg/mL (Staphylococcus aureus [15]): 1 mm; zone of inhibition at 5000 µg/mL (Pseudomonas aeruginosa [18]): 0 mm; zone of inhibition at 5000 µg/mL (Escherichia coli [24]): 0 mm
